{"data": "Assay results pooled from the literature", "organism": "Hepatitis C virus", "read-out": "viral replication", "mode": "inhibitor", "note": "Each line is one published result; the experiments were not run side by side."}
{"SMILES": "O=C1OC[C@H]2OC(O)[C@H](O)[C@@H](O)[C@@H]2OC(=O)c2cc(O)c(O)c(O)c2-c2c(O)c(O)c3oc(=O)c4c(c(O)c(O)c5oc(=O)c2c3c54)-c2c1cc(O)c(O)c2O (mixture of isomers)", "cells": "Huh-7", "strain": "GETYPE2A", "time": "48 h", "notes": "replicon", "EC50 [nM]": "> 150000"}
{"SMILES": "CC(C)(C)OC(=O)N[C@H]1CCCCC/C=C\\[C@@H]2C[C@@]2(C(=O)NS(=O)(=O)C2CC2)NC(=O)[C@@H]2C[C@@H](OC(=O)N3Cc4cccc(F)c4C3)CN2C1=O", "cells": "Huh-7", "strain": "GETYPE1A GETYPE1B", "time": "96 h", "notes": "replicon", "EC50 [nM]": 0.57}
{"SMILES": "C=C1CC[C@H](O)C/C1=C/C=C1\\CCC[C@]2(C)[C@@H]([C@H](C)CCCC(C)C)CC[C@@H]12", "technique": "luciferase", "cells": "BM4-5", "strain": "GETYPE1B", "time": "72 h", "notes": "replicon", "EC50 [nM]": 6100}
{"SMILES": "C[C@H](NC(=O)OCc1ccccc1)C(=O)Nc1ccc(C2S/C(=N\\c3cccc(F)c3)N(Cc3ccco3)C2=O)cc1 (some centres unmarked)", "cells": "Huh-7", "strain": "GETYPE1B", "notes": "replicon", "EC50 [nM]": 570}
{"SMILES": "O=C1O[C@H]2[C@@H]3OC(=O)c4cc(O)c(O)c(O)c4-c4c(O)c(O)c5oc(=O)c6c(c(O)c(O)c7oc(=O)c4c5c76)-c4c(cc(O)c(O)c4O)C(=O)OC[C@H]3OC(O)[C@@H]2OC(=O)c2cc(O)c(O)c(O)c2-c2c1cc(O)c(O)c2O (mixture of isomers)", "cells": "Huh-7", "strain": "GETYPE2A", "time": "48 h", "notes": "replicon", "EC50 [nM]": "~100000"}
{"SMILES": "C=C1/C(=C\\C=C2/CCC[C@]3(C)[C@@H]([C@H](C)CCCC(C)(C)O)CC[C@@H]23)C[C@@H](O)C[C@@H]1O", "technique": "luciferase", "cells": "BM4-5", "strain": "GETYPE1B", "time": "5 days", "notes": "replicon", "EC50 [nM]": 1100}
{"SMILES": "CCC(=O)Nc1cc(C(=O)Nc2ccc(CN3CCN(C)CC3)c(C(F)(F)F)c2)ccc1OC", "technique": "qPCR", "cells": "Huh7.5", "strain": "GETYPE2A", "time": "72 h", "EC50 [nM]": "< 1500"}
{"SMILES": "C=C1CC[C@H](O)C/C1=C/C=C1\\CCC[C@]2(C)[C@@H]([C@H](C)/C=C/[C@H](C)C(C)C)CC[C@@H]12", "technique": "luciferase", "cells": "BM4-5", "strain": "GETYPE1B", "time": "5 days", "notes": "replicon", "EC50 [nM]": 14200}
{"SMILES": "COC(=O)N[C@H](C(=O)N1CCC[C@H]1c1ncc(-c2ccc(-c3ccc(-c4cnc([C@@H]5CCCN5C(=O)[C@@H](NC(=O)OC)C(C)C)[nH]4)cc3)cc2)[nH]1)C(C)C", "strain": "GETYPE2A", "notes": "replicon", "EC50 [nM]": 0.103}
{"SMILES": "COc1nc(N)nc2c1ncn2[C@@H]1O[C@H](COP(=O)(N[C@@H](C)C(=O)OCC(C)(C)C)Oc2cccc3ccccc23)[C@@H](O)[C@@]1(C)O (some centres unmarked)", "strain": "GETYPE1A", "time": "96 h", "notes": "replicon", "EC50 [nM]": 1.4}
{"SMILES": "CN1CCN([C@@H](c2ccccc2)c2ccc(Cl)cc2)CC1", "cells": "Huh-7.5.1", "strain": "GETYPE2A", "time": "48 h", "notes": "replicon", "EC50 [nM]": 24}
